Assay results gathered from unrelated publications.
Lines come from different studies, so protocols differ.
Target: Tyrosine-protein kinase Lck (LCK, Homo sapiens, UniProt P06239)

N#Cc1ccc(Nc2ccc3[nH]c(=O)[nH]c3c2)c(Cl)c1 — remaining binding (cell-free assay; competition with immobilised ligand; 1 µM): 100%
C[C@@H]1CCN(c2nccc(-c3cnn4ncccc34)n2)C1 — remaining binding (binding; 1 µM): 93%
CN([C@@H]1CCc2c(CC(=O)O)c3cc(S(C)(=O)=O)ccc3n2C1)S(=O)(=O)c1ccc(F)cc1 — remaining binding (cell-free assay; competition with immobilised ligand; 1 µM): 100%
c1cnn2ncc(-c3ccnc(N4CCC45COC5)n3)c2c1 — remaining binding (binding; 1 µM): 99%
O=C(c1ccc(Nc2nccc(-c3cc4ccccc4s3)n2)cc1)N1CCC(N2CCCC2)CC1 — remaining binding (binding; competition with immobilised ligand; 1 µM): 34%
F[C@@H]1CCN(c2nccc(-c3cnn4ncccc34)n2)C1 — remaining binding (binding; 1 µM): 100%
CNC(=O)[C@@H]1CC[C@@H](n2c(-c3ccc4cnccc4c3)nc3ccc(C(=O)NCc4cccc(C(N)=O)c4)cc32)C1 — remaining binding (binding; competition with immobilised ligand; 1 µM): 94%
O=C(c1ccc(Nc2ncc(Cl)c(-c3ccc(Cl)s3)n2)cc1)N1CCC(N2CCCC2)CC1 — remaining binding (binding; competition with immobilised ligand; 1 µM): 32%
c1cncc(-c2cccc(Nc3nccc(NC4CCCCC4)n3)c2)c1 — remaining binding (binding; competition with immobilised ligand; 10 µM): 6.6%
O=C(NCC1CCOCC1)c1n[nH]cc1NC(=O)c1c(F)cccc1F — remaining binding (binding; competition with immobilised ligand; 1 µM): 100%
CNCc1ccccc1-c1csc([C@H](C)Nc2nc(C)nc3cc(OC)c(OC)cc23)c1 — remaining binding (cell-free assay; competition with immobilised ligand; 1 µM): 100%
O=C(c1ccc(Nc2ncc(Cl)c(-c3cc4ccccc4s3)n2)cc1)N1CCC(N2CCCC2)CC1 — remaining binding (binding; competition with immobilised ligand; 1 µM): 21%
COc1ccc2cc(OCC3(C(=O)O)CN(C(=O)c4ccc(F)cc4)C3)ccc2c1 — remaining binding (cell-free assay; competition with immobilised ligand; 1 µM): 80%
C[C@@H](c1ccc(-n2cnc3c(N)ncnc32)cc1)N1CCc2nn(C)c(Cc3ccccc3)c2C1=O — remaining binding (binding; competition with immobilised ligand; 0.1 µM): 94%
CCCOc1ccc([C@H]2[C@H](C(=O)O)[C@@H](c3ccc4c(c3)OCO4)CN2CC(=O)Nc2c(CC)cccc2CC)cc1 — remaining binding (cell-free assay; competition with immobilised ligand; 1 µM): 100%
COc1ncc2cc3ccccc3nc2c1C#N — remaining binding (binding; competition with immobilised ligand; 5 µM): 93%
